In ChEMBL document CHEMBL4602721, “Discovery of Potent Inhibitors against P-Glycoprotein-Mediated Multidrug Resistance Aided by Late-Stage Functionalization of a 2-(4-(Pyridin-2-yl)phenoxy)pyridine Analogue” (J Med Chem, 2020):
Calls of active or inactive are those of the source. The calls are words filed in the database; no cut-off is given here.

Key:
[1] = Cytotoxicity against human SW620/AD300 cells assessed as cell growth inhibition at 10 uM incubated for 48 hrs by SRB assay relative to control; format: cell-based; settings: read-out: GI
[2] = target: T1, ATP-dependent translocase ABCB1 (Homo sapiens, UniProt P08183); test: Reversal of Pgp-mediated DOX resistance in human SW620/AD300 cells assessed as potentiation of DOX-induced cytotoxicity by measuring inhibition of cell proliferation at 1 uM incubated for 48 hrs by SRB assay (reference value: 5.3 +/- 3 %); format: cell-based
[3] = tested on: SW620/AD300; test: Downregulation of ABCB1 expression in human SW620/AD300 cells at 1 to 5 uM incubated for 48 hrs by Western blot analysis; format: functional, cell-based
Method in brief: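 SW620 and SW620/AD300 cells compared for ABCB1 level; SW620/AD300 treated at 0, 1.0, 2.0 or 5.0 μM for 48 h, then ABCB1 protein assessed.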

[4] = target: T2, Multidrug resistance-associated protein 1 (Homo sapiens, UniProt P33527); test: Reversal of ABCC1-mediated vincristine resistance in human KB-CV60 cells assessed as potentiation of vincristine-induced cytotoxicity by measuring change in vincristine IC50 at 5 uM incubated for 48 hrs by SRB assay relative to vincristine IC50; format: cell-based
Method in brief: (§1)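 ABCC1-overexpressing KB-CV60 cells: vincristine IC50 determined alone or with modulator at 2.5 or 5 μM; MK571 25 μM reference; reversal fold calculated as IC50 ratio without/with modulator.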

[5] = tested on: K562/A02; test: Potentiation of DOX-induced anti tumor activity against human K562/A02 cells xenografted in BALB/c mouse assessed as tumor size at 30 mg/kg, iv administered every 2 days for 14 days measured during compound dosing by caliper method (reference value: 610 mm3); format: functional
Method in brief: (§2)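 Mice bearing subcutaneous ABCB1-overexpressing K562/A02 xenografts treated with DOX alone, modulator alone, or combinations (verapamil as comparator) for 14 days; tumor volume measured every two days.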

[6] = Cytotoxicity against human NCI-H460/MX20 cells assessed as effect on cell proliferation at 2.5 to 5 uM measured after 48 hrs by SRB assay; format: cell-based
[7] = target: T2, Multidrug resistance-associated protein 1; test: Reversal of ABCC1-mediated vincristine resistance in human KB-CV60 cells assessed as potentiation of vincristine-induced cytotoxicity by measuring change in vincristine IC50 at 2.5 uM incubated for 48 hrs by SRB assay relative to vincristine IC50; format: cell-based; method in brief: as §1
[8] = tested on: K562/A02; test: Potentiation of DOX-induced anti tumor activity against human K562/A02 cells xenografted in BALB/c mouse assessed as reduction in tumor weight at 30 mg/kg, iv administered every 2 days for 14 days measured 24 hrs post-last dose; format: functional, organism-based
Method in brief: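 K562/A02 subcutaneous xenograft mice treated 14 days with DOX with or without modulator; tumors excised and weighed at Day 14.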

[9] = target: T1, ATP-dependent translocase ABCB1; test: Binding affinity to ABCB1 in human SW620/AD300 cells assessed as increase in thermal stability of ABCB1 at 20 uM incubated for 30 to 60 mins followed by heating at 40.5 to 59.5 degC by […]; format: cell-based; settings: sw620/ad300, 20 µM
[10] = target: T1, ATP-dependent translocase ABCB1; test: Reversal of ABCB1-mediated multidrug resistance in human SW620/AD300 cells assessed as increase in Rh123 accumulation at 0.01 to 0.5 uM incubated for 4 hrs by flow cytometry; format: cell-based; settings: sw620/ad300, 4 h
Method in brief: (§3)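 SW620 and SW620/AD300 cells exposed to 1 μg/mL rhodamine 123 with or without modulator; intracellular Rh123 content measured; mean ± SD of three independent experiments.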

[11] = tested on: SW-620; test: Induction of Rh123 accumulation in human SW620 cells at 0.01 to 0.5 uM incubated for 4 hrs by flow cytometry; format: functional, cell-based; method in brief: as §3
[12] = Cytotoxicity against human KB-CV60 cells assessed as effect on cell proliferation at 2.5 to 5 uM measured after 48 hrs by SRB assay; format: cell-based
[13] = target: T3, Broad substrate specificity ATP-binding cassette transporter ABCG2 (Homo sapiens, UniProt Q9UNQ0); test: Reversal of ABCG2-mediated mitoxantrone resistance in human NCI-H460/MX20 cells assessed as potentiation of mitoxantrone-induced cytotoxicity by measuring change in mitoxantrone IC50 at 2.5 uM incubated for 48 hrs by SRB assay relative to mitoxantrone IC50; format: cell-based
T3 sequence (Q9UNQ0 whole entry): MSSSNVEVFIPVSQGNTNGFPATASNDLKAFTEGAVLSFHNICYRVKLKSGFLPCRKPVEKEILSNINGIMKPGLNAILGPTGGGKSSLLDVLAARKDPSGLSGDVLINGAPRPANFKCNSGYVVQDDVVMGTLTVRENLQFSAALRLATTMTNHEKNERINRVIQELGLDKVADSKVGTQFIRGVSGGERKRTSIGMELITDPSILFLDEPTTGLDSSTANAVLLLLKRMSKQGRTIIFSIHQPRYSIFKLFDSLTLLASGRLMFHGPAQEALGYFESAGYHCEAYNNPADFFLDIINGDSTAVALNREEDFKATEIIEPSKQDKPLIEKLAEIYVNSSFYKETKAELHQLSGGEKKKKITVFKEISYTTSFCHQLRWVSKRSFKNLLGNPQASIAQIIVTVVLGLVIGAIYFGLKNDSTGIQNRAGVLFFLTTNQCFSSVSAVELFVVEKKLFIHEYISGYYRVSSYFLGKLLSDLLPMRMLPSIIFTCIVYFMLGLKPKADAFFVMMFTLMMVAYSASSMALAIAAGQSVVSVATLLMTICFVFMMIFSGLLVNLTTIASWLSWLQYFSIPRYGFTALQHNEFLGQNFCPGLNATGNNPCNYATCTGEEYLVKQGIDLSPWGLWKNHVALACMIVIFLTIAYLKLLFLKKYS

[14] = target: T1, ATP-dependent translocase ABCB1; test: Reversal of ABCB1-mediated multidrug resistance in human SW620 cells assessed as reduction in Rh123 efflux at 0.01 to 0.5 uM incubated for 4 hrs by flow cytometry analysis; format: cell-based; settings: sw-620, 4 h
Method in brief: (§4)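 Cells pre-loaded with rhodamine 123, then efflux monitored in SW620 and SW620/AD300 cells over a range of modulator levels; mean ± SD of three independent experiments.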

[15] = target: T1, ATP-dependent translocase ABCB1; test: Reversal of ABCB1-mediated multidrug resistance in human SW620/AD300 cells assessed as reduction in Rh123 efflux incubated for 4 hrs by flow cytometry analysis; format: cell-based; settings: sw620/ad300, 4 h; method in brief: as §4
[16] = target: T1, ATP-dependent translocase ABCB1; test: Reversal of Pgp-mediated DOX resistance in human SW620/AD300 cells assessed as potentiation of DOX-induced cytotoxicity by measuring change in DOX IC50 at 1 uM incubated for 48 hrs by SRB assay relative to DOX alone; format: cell-based; settings: sw620/ad300, 48 h
[17] = target: T3, Broad substrate specificity ATP-binding cassette transporter ABCG2; test: Reversal of ABCG2-mediated mitoxantrone resistance in human NCI-H460/MX20 cells assessed as potentiation of mitoxantrone-induced cytotoxicity by measuring change in mitoxantrone IC50 at 5 uM incubated for 48 hrs by SRB assay relative to mitoxantrone IC50; format: cell-based
[18] = tested on: K562/A02; test: Effect on tumor size of human K562/A02 cells xenografted in BALB/c mouse at 30 mg/kg, iv administered every 2 days for 14 days measured during compound dosing by caliper method; format: ADME, organism-based; settings: in vivo; method in brief: as §2

T1 sequence (P08183 whole entry): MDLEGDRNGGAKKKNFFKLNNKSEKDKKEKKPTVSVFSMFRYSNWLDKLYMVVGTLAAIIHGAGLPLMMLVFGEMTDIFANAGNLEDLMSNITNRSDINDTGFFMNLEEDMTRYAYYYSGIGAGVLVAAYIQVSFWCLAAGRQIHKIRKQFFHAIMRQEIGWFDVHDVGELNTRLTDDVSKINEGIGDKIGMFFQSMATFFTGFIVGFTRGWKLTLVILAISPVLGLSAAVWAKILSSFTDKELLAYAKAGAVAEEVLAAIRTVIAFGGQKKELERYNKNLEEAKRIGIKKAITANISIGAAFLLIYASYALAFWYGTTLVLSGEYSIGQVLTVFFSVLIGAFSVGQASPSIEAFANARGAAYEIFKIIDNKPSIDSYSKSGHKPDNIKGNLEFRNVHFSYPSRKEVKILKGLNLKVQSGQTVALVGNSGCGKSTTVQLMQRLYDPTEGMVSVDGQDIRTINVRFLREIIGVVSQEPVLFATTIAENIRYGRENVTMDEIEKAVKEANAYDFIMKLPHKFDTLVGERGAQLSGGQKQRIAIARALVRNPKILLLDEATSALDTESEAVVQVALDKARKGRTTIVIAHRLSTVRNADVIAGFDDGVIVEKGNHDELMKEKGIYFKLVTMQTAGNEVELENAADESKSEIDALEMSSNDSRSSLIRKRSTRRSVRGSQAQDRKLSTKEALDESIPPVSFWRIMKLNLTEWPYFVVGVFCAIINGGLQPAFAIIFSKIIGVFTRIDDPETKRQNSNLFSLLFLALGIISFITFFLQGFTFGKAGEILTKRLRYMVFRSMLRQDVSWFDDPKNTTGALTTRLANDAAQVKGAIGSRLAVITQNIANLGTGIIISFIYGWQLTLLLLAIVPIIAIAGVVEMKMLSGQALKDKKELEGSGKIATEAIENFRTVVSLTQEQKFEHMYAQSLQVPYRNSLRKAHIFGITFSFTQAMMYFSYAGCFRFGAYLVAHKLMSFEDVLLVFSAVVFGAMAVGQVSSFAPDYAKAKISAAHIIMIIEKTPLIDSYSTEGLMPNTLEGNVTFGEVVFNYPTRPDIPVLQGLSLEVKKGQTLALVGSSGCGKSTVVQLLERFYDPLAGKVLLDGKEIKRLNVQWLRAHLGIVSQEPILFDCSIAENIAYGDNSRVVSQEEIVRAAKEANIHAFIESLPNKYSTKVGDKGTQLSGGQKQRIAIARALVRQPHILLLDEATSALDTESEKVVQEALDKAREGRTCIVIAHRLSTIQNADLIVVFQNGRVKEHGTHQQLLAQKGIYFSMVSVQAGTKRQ
T2 sequence (P33527 whole entry): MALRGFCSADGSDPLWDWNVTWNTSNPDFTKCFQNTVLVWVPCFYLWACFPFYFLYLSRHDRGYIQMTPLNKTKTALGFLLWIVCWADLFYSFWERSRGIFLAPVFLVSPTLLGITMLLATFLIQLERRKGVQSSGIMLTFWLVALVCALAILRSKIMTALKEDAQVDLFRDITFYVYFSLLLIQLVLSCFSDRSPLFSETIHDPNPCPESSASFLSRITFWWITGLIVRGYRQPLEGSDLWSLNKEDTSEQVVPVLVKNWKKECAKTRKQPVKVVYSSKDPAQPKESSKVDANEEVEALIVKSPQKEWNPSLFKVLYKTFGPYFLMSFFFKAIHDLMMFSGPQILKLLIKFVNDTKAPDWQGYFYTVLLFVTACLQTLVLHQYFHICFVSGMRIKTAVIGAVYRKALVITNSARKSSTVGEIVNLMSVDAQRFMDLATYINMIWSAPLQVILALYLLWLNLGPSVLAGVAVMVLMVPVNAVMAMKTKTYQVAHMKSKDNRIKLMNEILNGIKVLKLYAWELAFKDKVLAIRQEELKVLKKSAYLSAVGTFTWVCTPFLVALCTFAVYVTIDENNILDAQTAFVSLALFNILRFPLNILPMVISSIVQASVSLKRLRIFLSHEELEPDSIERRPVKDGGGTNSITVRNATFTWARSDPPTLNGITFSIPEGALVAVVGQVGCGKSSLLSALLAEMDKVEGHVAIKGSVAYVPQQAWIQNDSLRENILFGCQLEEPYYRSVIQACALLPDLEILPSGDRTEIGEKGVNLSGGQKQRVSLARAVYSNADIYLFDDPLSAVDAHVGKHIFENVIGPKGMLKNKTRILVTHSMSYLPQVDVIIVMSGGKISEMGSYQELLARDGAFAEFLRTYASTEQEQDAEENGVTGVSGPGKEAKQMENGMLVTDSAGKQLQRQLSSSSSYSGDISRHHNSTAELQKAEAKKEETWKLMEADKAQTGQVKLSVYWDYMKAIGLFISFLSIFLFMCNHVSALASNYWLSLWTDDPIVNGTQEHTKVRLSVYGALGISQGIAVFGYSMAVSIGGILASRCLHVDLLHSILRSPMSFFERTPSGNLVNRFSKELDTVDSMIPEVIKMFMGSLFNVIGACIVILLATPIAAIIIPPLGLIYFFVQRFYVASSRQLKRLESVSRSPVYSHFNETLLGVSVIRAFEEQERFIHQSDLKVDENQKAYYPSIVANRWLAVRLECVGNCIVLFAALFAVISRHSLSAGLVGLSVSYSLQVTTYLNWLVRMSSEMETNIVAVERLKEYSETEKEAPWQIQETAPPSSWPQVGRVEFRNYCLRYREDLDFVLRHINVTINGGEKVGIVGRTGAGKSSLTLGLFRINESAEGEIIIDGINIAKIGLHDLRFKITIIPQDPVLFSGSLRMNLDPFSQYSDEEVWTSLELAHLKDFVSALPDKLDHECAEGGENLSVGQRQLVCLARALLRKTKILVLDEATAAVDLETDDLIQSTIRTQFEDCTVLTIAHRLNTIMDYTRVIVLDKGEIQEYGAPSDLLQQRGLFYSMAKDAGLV

For COc1cc2c(cc1OC)CN(CCc1ccc(NC(=O)/C=C/c3ccc(Oc4ccc(-c5ccccn5)c(Cl)c4)nc3)cc1)CC2, the inhibition at 48 h, 10 µM [1] was 9.7%, the inhibition at 1 µM [2] was 60.3% and the Activity [3] was “inactive”. For the same compound, the “fold change (FC)” value [4] was 1.43, the Activity [5] was 437 mm3 and the Activity [6] was “Non-Toxic”. For the same compound, the “fold change (FC)” value [7] was 1.12, the Activity [8] was “Active” and the Activity [9] was “Active”. The Activity [10] was “Active”, the Activity [11] was “inactive” and the Activity [12] was “Non-Toxic”. For the same compound, the “fold change (FC)” value [13] was 0.99, the Activity [14] was “Not Active” and the Activity [15] was “Dose-dependent effect”. The “fold change (FC)” value [16] was 59.63, the “fold change (FC)” value [17] was 2.32 and the Activity [18] was “Non-Toxic”.
